Results taken from article PMC2837366 (Molecular cancer therapeutics, 2010).
Values belong to the compound of their own block, whether it stands above or below them.

Columns and labels:
[1] = test system: BxPC-3 pancreatic, MCF-7 breast or A-549 NSCL cancer xenografts; assay: Antitumor activity, effect of the carbon chain length; type: in vivo, mouse; details: 200 mg/kg oral gavage twice a day for 10 days; BxPC-3, MCF-7, A-549 xenografts
Method in brief: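 Female scid mice received about 10⁷ log-phase cells in 0.2 ml PBS subcutaneously in the flank. MCF-7 cells were given in Matrigel, with a 60-day 17-β-estradiol pellet implanted the day before. Mice were stratified into groups of 8 with similar mean tumor volumes. Test compound was given orally in 0.1 ml sesame seed oil; controls received vehicle. Calipers were read twice weekly, with volume = d_short² × d_long ÷ 2. Growth rate over the dosing period was compared with control by Student's t-test. T/C is the treated growth rate as a percent of control.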

[2] = target: T1, PH domain of Akt2 (Homo sapiens, UniProt P31751); assay: SPR competitive binding assay, displacement from PtdIns
T1 sequence (P31751 5-108 limits assumed): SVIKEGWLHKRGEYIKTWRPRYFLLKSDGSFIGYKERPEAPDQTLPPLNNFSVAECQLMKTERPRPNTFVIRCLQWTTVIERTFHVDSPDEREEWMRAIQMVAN

[3] = target: T2, PH domain of PDPK1 (Homo sapiens, UniProt O15530); assay: SPR competitive binding assay, displacement from PtdIns; details: for binding to the PH domain of PDKP1: at concentrations up to 50 µM
T2 sequence (O15530 459-550 limits assumed): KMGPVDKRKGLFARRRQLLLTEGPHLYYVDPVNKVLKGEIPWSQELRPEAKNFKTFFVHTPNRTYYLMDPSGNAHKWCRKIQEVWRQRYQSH
Method in brief: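 Binding was measured by SPR on a Biacore 2000 with streptavidin chips carrying biotin-labelled PtdIns(3,4,5)P₃ liposomes. Expressed recombinant human PDPK1 PH domain was competed with increasing test compound concentrations. Ki was the concentration displacing 50% of the PH domain bound to the liposomes without drug. Values are means of 4 determinations.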

[4] = test system: PtdIns-3-K/PDPK1/Akt signaling in PC-3 prostate cells; assay: Reverse phase protein array in PC-3 cells; type: cell-based, human; details: 0.1 µM, 16 hours, RPPA
Method in brief: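 PC-3 cells were held in serum-free medium for 8 hr. They were then exposed for 16 hr to test compound at 0.1–10 µM, to wortmannin, or to DMSO vehicle. Lysate protein was analysed by quantitative reverse phase protein array with 74 validated PtdIns-3-K/Akt/PDPK1 pathway antibodies. Values are means of 3 determinations, expressed relative to DMSO control.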

[5] = SPR displacement assay, in words

Structure (SMILES): CCCCc1ccc(S(=O)(=O)Nc2nncs2)cc1 [C-4]
- antitumor activity (tumor growth rate) [1]: very little activity

Structure (SMILES): CCCCCCc1ccc(S(=O)(=O)Nc2nncs2)cc1 [C-6]
- antitumor activity (tumor growth rate) [1]: very little activity

Structure (SMILES): CCCCCCCCc1ccc(S(=O)(=O)Nc2nncs2)cc1 [C-8]
- antitumor activity (tumor growth rate) [1]: less activity

- binding to the PH domain of PDPK1 [3, 5]: showed binding
Structure (SMILES): CCCCCCCCCCCCCCc1ccc(S(=O)(=O)Nc2nncs2)cc1 [C-14]
- binding to the PH domain of Akt [2, 5]: lower, although still appreciable, binding

Structure (SMILES): CCCCCCCCCCCCCCCCc1ccc(S(=O)(=O)Nc2nncs2)cc1 [C-16]
- binding to the PH domain of Akt [2, 5]: lower, although still appreciable, binding

Structure (SMILES): CCCCCCCCCCCCCCCCCCc1ccc(S(=O)(=O)Nc2nncs2)cc1 [C-18]
- binding to the PH domain of Akt [2, 5]: lower, although still appreciable, binding

- binding to the PH domain of Akt [2, 5]: bound very weakly
Structure (SMILES): NC1(c2ccc(-c3nc4ccn5c(=O)[nH]nc5c4cc3-c3ccccc3)cc2)CCC1 [MK-2206]

- binding to the PH domain of Akt ([2]; at concentrations up to 50 µM): None of these compounds bound
- binding to the PH domain of PDKP1 [3]: None of these compounds bound
Structure (SMILES): CCCCCCCCCCCCCCCCCCOCC(COP(=O)([O-])OCC[N+](C)(C)C)OC (stereo not shown) [edelfosine]

- binding to the PH domain of Akt ([2]; at concentrations up to 50 µM): None of these compounds bound
- binding to the PH domain of PDKP1 [3]: None of these compounds bound
Structure (SMILES): CCCCCCCCCCCCCCCCCCOP(=O)([O-])OC1CC[N+](C)(C)CC1 [perifosine]

- binding to the PH domain of Akt ([2]; at concentrations up to 50 µM): None of these compounds bound
- binding to the PH domain of PDKP1 [3]: None of these compounds bound
Structure (SMILES): CN1N=C(N)c2cn([C@@H]3O[C@H](COP(=O)(O)O)[C@@H](O)[C@H]3O)c3ncnc1c23 [triciribine]

Structure (SMILES): COC[C@H]1OC(=O)c2coc3c2[C@@]1(C)C1=C(C3=O)[C@@H]2CCC(=O)[C@@]2(C)C[C@H]1OC(C)=O [wortmannin, reference compound]
- phospho-Ser241-PDPK1 [4]: reduction
- phospho-Ser473-Akt [4]: completely inhibited
- phospho-Ser657-protein kinase C (PKC) [4]: decreased
- phospho-Thr308-Akt [4]: reduction
- total SGK1 [4]: decreased
